ChEMBL document CHEMBL1909517, “Green synthesis and antimicrobial evaluation of some new trifluoromethyl-substituted hexahydropyrimidines by grinding” (2011)
≈ marks a conversion by molar mass, not a printed value. Calls of active or inactive are those of the source. No cut-off for these calls is given here.

What was measured:
Type in all cases: functional
Bacillus thuringiensis [1] = assay: Ratio of tetracycline MIC to compound MIC for Bacillus thuringiensis
Bacillus thuringiensis [2] = assay: Antimicrobial activity against Bacillus thuringiensis after 24 hrs by spectrophotometry
How it was run: (§1)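 Broth MIC read turbidimetrically. Bacteria were pre-cultured 24 h at 37 °C in LB, then held at 4 °C. Compounds active in an agar-well pre-screen (20 mg/ml DMSO, 100 µl per well, 37 °C 24 h) went forward. Dilutions of 1, 5, 10, 15 and 20 mg/ml DMSO from stock were made up to 10 ml LB and inoculated with 10 µl suspension. Triplicate tubes, 37 °C for 24 h, spectrophotometric growth read-out.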

Escherichia coli [3] = assay: Antimicrobial activity against Escherichia coli after 24 hrs by spectrophotometry; how it was run: as §1
Escherichia coli [4] = assay: Ratio of tetracycline MIC to compound MIC for Escherichia coli

CCOC(=O)C1C(c2ccc(Cl)cc2)NC(=O)NC1(O)C(F)(F)F (stereo not given)
Ratio (Bacillus thuringiensis [1]): 6
MIC (Bacillus thuringiensis [2]): ≥ 15 mg/mL
MIC (Escherichia coli [3]): ≥ 15 mg/mL
Ratio (Escherichia coli [4]): 6

CCOC(=O)C1C(c2ccc(F)cc2)NC(=S)NC1(O)C(F)(F)F (stereo not given)
Activity (Bacillus thuringiensis [2]): inactive
Activity (Escherichia coli [3]): inactive

CCOC(=O)C1C(c2ccc(C)cc2)NC(=S)NC1(O)C(F)(F)F (stereo not given)
Ratio (Bacillus thuringiensis [1]): 6
MIC (Bacillus thuringiensis [2]): ≥ 20 mg/mL
MIC (Escherichia coli [3]): ≥ 20 mg/mL
Ratio (Escherichia coli [4]): 6

CCOC(=O)C1C(c2cccs2)NC(=O)NC1(O)C(F)(F)F (stereo not given)
Ratio (Bacillus thuringiensis [1]): 6
MIC (Bacillus thuringiensis [2]): ≥ 20 mg/mL
MIC (Escherichia coli [3]): ≥ 20 mg/mL
Ratio (Escherichia coli [4]): 6

CCOC(=O)C1C(c2ccccc2)NC(=S)NC1(O)C(F)(F)F (stereo not given)
Ratio (Bacillus thuringiensis [1]): 6
MIC (Bacillus thuringiensis [2]): ≥ 15 mg/mL
MIC (Escherichia coli [3]): ≥ 15 mg/mL
Ratio (Escherichia coli [4]): 6

CCOC(=O)C1C(c2ccc(OC)cc2)NC(=S)NC1(O)C(F)(F)F (stereo not given)
Ratio (Bacillus thuringiensis [1]): 6
MIC (Bacillus thuringiensis [2]): ≥ 15 mg/mL
MIC (Escherichia coli [3]): ≥ 15 mg/mL
Ratio (Escherichia coli [4]): 6

CN(C)[C@@H]1C(O)=C(C(N)=O)C(=O)[C@@]2(O)C(O)=C3C(=O)c4c(O)cccc4[C@@](C)(O)[C@H]3C[C@@H]12 [TETRACYCLINE]
MIC (Bacillus thuringiensis [2]): 75 mg/mL (≈ 169 mM)

CCOC(=O)C1C(c2ccc(C)cc2)NC(=O)NC1(O)C(F)(F)F (stereo not given)
Ratio (Bacillus thuringiensis [1]): 6
MIC (Bacillus thuringiensis [2]): ≥ 20 mg/mL
MIC (Escherichia coli [3]): ≥ 20 mg/mL
Ratio (Escherichia coli [4]): 6

CCOC(=O)C1C(c2ccc(O)cc2)NC(=O)NC1(O)C(F)(F)F (stereo not given)
Ratio (Bacillus thuringiensis [1]): 6
MIC (Bacillus thuringiensis [2]): ≥ 20 mg/mL
MIC (Escherichia coli [3]): ≥ 20 mg/mL
Ratio (Escherichia coli [4]): 6

CCOC(=O)C1C(c2ccc(Cl)cc2)N=C(S)NC1(O)C(F)(F)F (stereo not given)
Activity (Bacillus thuringiensis [2]): inactive
Activity (Escherichia coli [3]): inactive

CCOC(=O)C1C(c2ccc(N(C)C)cc2)NC(=S)NC1(O)C(F)(F)F (stereo not given)
Ratio (Bacillus thuringiensis [1]): 6
MIC (Bacillus thuringiensis [2]): ≥ 20 mg/mL
MIC (Escherichia coli [3]): ≥ 20 mg/mL
Ratio (Escherichia coli [4]): 6

CCOC(=O)C1C(c2ccccc2)NC(=O)NC1(O)C(F)(F)F (stereo not given)
Activity (Bacillus thuringiensis [2]): inactive
Activity (Escherichia coli [3]): inactive

CCOC(=O)C1C(c2ccc(O)cc2)NC(=S)NC1(O)C(F)(F)F (stereo not given)
Ratio (Bacillus thuringiensis [1]): 6
MIC (Bacillus thuringiensis [2]): ≥ 20 mg/mL
MIC (Escherichia coli [3]): ≥ 20 mg/mL
Ratio (Escherichia coli [4]): 6

CCOC(=O)C1C(c2ccc([N+](=O)[O-])cc2)NC(=O)NC1(O)C(F)(F)F (stereo not given)
Activity (Bacillus thuringiensis [2]): inactive
Activity (Escherichia coli [3]): inactive
